We go through 4 compounds from publication PMC5097029 (Biochimica et biophysica acta, 2016).

Values joined by “and” are separate entries in the source; they are usually repeats but may differ in a detail not shown here. Equal values may be shown once. Ends that are not written are not given here.

Series [1] has as its system leukemia cells (Jurkat, THP-1). Type of series: cell-based, human. Particulars: read-out: IC50 toward leukemia cells.
Series [2] in a line: MTT cytotoxicity assay, MDA-MB-231 cells. The format is cell-based, human. The conditions noted are these: % Cytotoxicity, MTT, 24 h, mean ± SEM. A general note: Tetrazolium assays rely on reduction of a dye to a coloured formazan, in cell work by metabolically active cells.
In series [3] the test system is MDA-MB-231 breast cancer cells. The series can be described thus: MTT cytotoxicity assay, MDA-MB-231 cells. The format is cell-based, human. The conditions noted are these: read-out: IC50 in MDA-MB-231 breast cancer cells; C-terminal amide form.
Series [4] deals with MDA-MB-231 breast cancer cells. The series can be described thus: Propidium iodide uptake, MDA-MB-231. Type of series: cell-based, human. A digest of the protocol: (§1)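 Jurkat or MDA-MB-231 cells (5 × 10⁵) were exposed to test compound or vehicle. PI (10 μg/ml final) was added 5 min before flow cytometry, and mean channel fluorescence was recorded. For Jurkat, exposure lasted 5 or 10 min, with n=3.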

In series [5] the test system is Jurkat T-ALL cells. The series can be described thus: LDH-release time course, Jurkat cells. The format is cell-based, human. The gist of the method:
(§2)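 Jurkat cells or PBMCs (density-gradient isolated from healthy donors' venous blood) were cultured at 37°C, 5% CO₂, with test compound over a time course. Supernatants taken at each time point were assayed for LDH activity with a commercial kit. Percent cytotoxicity = (E−N)/(P−N)×100, with vehicle as negative and Triton X-100 as positive control. Values are the mean of 3 independent experiments ± SEM.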

The test system of another series is primary PBMCs. The series can be described thus: LDH-release time course, PBMCs. Type of series: cell-based, human. A digest of the protocol: as §2
The test system of series [6] is Jurkat T-ALL cells. The series can be described thus: Propidium iodide uptake, Jurkat. The format is cell-based, human. Particulars: 25 μM, 5 or 10 min. A digest of the protocol: as §1
Series [7] concerns Jurkat T-ALL cells. The series can be described thus: Combination with chemotherapeutic agents, MTT assay 72 h. The format is cell-based, human. The gist of the method:
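Jurkat cells in RPMI 1640 (2.5% FBS final), seeded at 5 × 10⁵ cells/ml just before treatment. Increasing concentrations of a chemotherapeutic agent, with or without test peptide fixed at 4.5 μM, for 72 h at 37°C, 5% CO₂. MTT added at […] final for the last 2 h; DMSO-solubilised formazan read at 490 nm. Percent cytotoxicity scaled between vehicle and 1% Triton X-100; mean of 3 independent experiments ± SEM.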

A short description of series [8]: Calcein leakage from large unilamellar vesicles. The conditions noted are these: 20 min; for calcein leakage (membrane disruption) from LUVs: LUVs of 100% anionic lipid POPS; for calcein leakage from LUVs as lipid composition became less negatively charged: greater proportion of zwitterionic lipid POPC. A digest of the protocol:
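LUVs were made from POPC/POPS films (1 mg total lipid) hydrated in 10 mM Tris, 150 mM NaCl, 1 mM EDTA, pH 7.4, with 70 mM calcein. Suspensions were freeze-thawed five times, extruded 15 times through 100 nm filters, and cleared of free dye on Sephadex G-50. Vesicles were diluted to 10 μM final lipid, given peptide at set peptide:lipid molar ratios and held ~20 min at room temperature. Ex 490/em 520 was read against 1% Triton X-100 and water controls. Samples were run at least in duplicate per preparation; values are the mean of three experiments ± SD.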

The test system of a further series is HOPC myeloma cells. Type of series: cell-based, mouse. Particulars: read-out: IC50 toward myeloma cells.
Series [9] relates to Paclitaxel-resistant MCF7-TX400 cells. The series can be described thus: Trypan blue exclusion, MCF7 and MCF7-TX400. Type of series: cell-based, human. Particulars: 24 h. The gist of the method: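 MCF7 and paclitaxel-resistant MCF7-TX400 cells were maintained in DMEM/10% FBS at 10% CO₂ for ≤30 passages. They were cultured with or without test compound for 24 h, and viability was scored by trypan blue exclusion counts. Values are the mean of 3 independent experiments ± SEM.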

For series [10], the system named is 4T1 mouse mammary carcinoma. The series can be described thus: 4T1 mammary carcinoma model in BALB/c mice. Type of series: in vivo. The conditions noted are these: IP, gemcitabine 60 mg/kg Q7D, Mastoparan 6 mg/kg Q2D, from day 5.
Series [11] has as its system cancer cells and normal cells. The series can be described thus: Specificity factor: IC50 in cancer cells versus normal cells. Particulars: depending on the cancer cell line and the normal cell compared. Type of series: cell-based.
The next series concerns human erythrocytes. The series can be described thus: Hemolysis assay. Type of series: cell-based. The conditions noted are these: screen of 24 short cationic peptides.
A further series is described as follows: Hemolysis assay. The format is cell-based, human. Particulars: % Hemolysis, human erythrocytes, 4 h, mean ± SEM.
Series [12] relates to breast cancer cells (MDA-MB-231, SKBR3, MDA-MB-468, T47D, 4T1). Type of series: cell-based, human; mouse. The conditions noted are these: read-out: IC50 toward breast cancer cells.
Series [13] in a line: MTT cytotoxicity assay, Jurkat cells. Type of series: cell-based, human. The conditions noted are these: % Cytotoxicity, Jurkat, MTT, 24 h, mean ± SEM.
For another series, the system named is Jurkat T leukemia cells. The series can be described thus: MTT cytotoxicity assay, Jurkat cells. The format is cell-based, human. The conditions noted are these: for effect of pan-caspase inhibitor BOC-D-FMK on induced cell death: BOC-D-FMK 40 μM.
In a further series the test system is Jurkat cells. The series can be described thus: DNA laddering. The format is cell-based, human. The conditions noted are these: 0.1-25 μM, 4 h. The gist of the method:
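Jurkat cells (RPMI 1640, 5% CO₂, 37°C) were exposed to test compound for 4 h, alongside medium, vehicle and 50 μM etoposide (4 h or 24 h) controls. DNA was extracted with a kit and run on a 0.8% agarose gel to look for laddering.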

For another series, the system named is PBMCs. The series can be described thus: MTT cytotoxicity assay, normal PBMCs. Type of series: cell-based, human. Particulars: read-out: IC50 to PBMC; normal cells (PBMC).
The nature of series [14]: MTT cytotoxicity assay, normal PBMCs. Type of series: cell-based, human. The conditions noted are these: % Cytotoxicity, PBMCs, MTT, 24 h, mean ± SEM.
Series [15] can be described thus: MTT cytotoxicity assay, primary HMECs. Type of series: cell-based, human. Particulars: % Cytotoxicity, 24 h, mean ± SEM. A digest of the protocol:
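Primary HMECs (MEGM-maintained, ≤6 passages) were seeded at 2 × 10⁵ cells/ml 24 h before treatment. They were exposed for 24 h at 2.5% final FBS, 37°C, 10% CO₂. MTT ([…] final) was added for the last 2 h, with 1% Triton X-100 as the 100%-death control. Formazan was dissolved in DMSO and OD 490 read. Cytotoxicity = (E−N)/(P−N)×100 against vehicle and Triton controls; values are the mean of 3 independent experiments ± SEM.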

Where [16] appears, read: Mastoparan 4.5 μM (IC10) with vinblastine, Jurkat, MTT 72 h.

The term IC50 denotes the concentration needed to halve the response being measured. On to `CC[C@H](C)[C@H](N)C(=O)N[C@@H](CC(N)=O)C(=O)N[C@@H](CC(C)C)C(=O)N[C@@H](CCCCN)C(=O)N[C@@H](C)C(=O)N[C@@H](CC(C)C)C(=O)N[C@@H](C)C(=O)N[C@@H](C)C(=O)N[C@@H](CC(C)C)C(=O)N[C@@H](C)C(=O)N[C@@H](CCCCN)C(=O)N[C@@H](CCCCN)C(=O)N[C@H](C(=O)N[C@@H](CC(C)C)C(N)=O)[C@@H](C)CC` [Mastoparan, INLKALAALAKKIL-NH2], for which the IC50 is 8 to 9.2 µM in series [1]; 22 µM in series [3]; ~11 µM in the series with HOPC myeloma cells; 20 to 24 µM in [12]; 9.1 µM with Jurkat T leukemia cells (read-out: IC50 in Jurkat T-ALL cells, C-terminal amide form); 48 µM in the series on PBMCs. The cytotoxicity in series [2] (MDA-MB-231, 10 μM Mastoparan) was found to be 20 ± 1%; in [2] (MDA-MB-231, 25 μM Mastoparan), 62 ± 2%; in [2] (MDA-MB-231, 50 μM Mastoparan) it was 96 ± 1%; in [13] (10 μM Mastoparan), 64 ± 7%; in series [13] (25 μM Mastoparan) it was 95 ± 4%; in [13] (50 μM Mastoparan), 97 ± 1%. The cytotoxicity in series [14] (10 μM Mastoparan) stood at 13 ± 5%; in [14] (25 μM Mastoparan), 29 ± 7%; in series [14] (50 μM Mastoparan), 49 ± 3%; in series [15] (10 μM Mastoparan) it was 16 ± 1%; in series [15] (25 μM Mastoparan) it was 37 ± 7%; in series [15] (50 μM Mastoparan) it was 67 ± 14%. Also, the “PI uptake (membrane integrity)” value (in [4]; in the series with Jurkat T-ALL cells [6]) was “rapid PI uptake” each time. For the same compound, the “time at which cytotoxicity peaked” value in the series with Jurkat T-ALL cells [5] and in the series with primary PBMCs was 8 h each time. Further, the IC10 concentration in the series with Jurkat T-ALL cells [7] (Jurkat T-ALL cells) came out at 4.5 µM. Also, in the series with Jurkat T-ALL cells [7] (Mastoparan 4.5 μM (IC10) with etoposide, Jurkat, MTT 72 h), the “fold reduction of the EC50 of etoposide” value is reported as “approximately 2 fold”. In addition, the “increase of vinblastine-mediated cytotoxicity” value in the series with Jurkat T-ALL cells [7] (setting [16]) is 10% and ~ 10%. Besides, the ΔIC50 of vinblastine in the series on Jurkat T-ALL cells [7] (setting [16]) is on record as ~ 1.2 fold. For the same compound, the “calcein leakage (membrane disruption) from LUVs” value in [8] was “caused membrane disruption”. Moreover, the “calcein leakage from LUVs as lipid composition became less negatively charged” value in series [8] is given as “largely unchanged”. For the same compound, the “toxicity to MCF7-TX400 cells compared with parental MCF7 cells” value in series [9] is given as “as toxic”. Also, in [10], the “tumour growth (tumour volume and mass) in comparison to saline-treated mice” value is given as “not statistically significant”. The “specificity factor (selectivity index): fold-difference in the IC50 between cancer cells and normal cells” value in series [11] was 2–6 fold. Besides, the “hemolytic activity in preliminary screen” value with human erythrocytes was “devoid of hemolytic activity”. Further, the results for the hemolysis in the series “Hemolysis assay” (10 μM Mastoparan), in the series “Hemolysis assay” (25 μM Mastoparan) and in “Hemolysis assay” (50 μM Mastoparan) were 1 ± 1%, 2 ± 1% and 7 ± 1%, respectively. Further, the “effect of pan-caspase inhibitor BOC-D-FMK on induced cell death” value in the series on Jurkat T leukemia cells (Jurkat, MTT 24 h) is “not reversed”. Also, the “cytotoxic potency of amidated form compared with free carboxyl form” value with Jurkat T leukemia cells (Jurkat, MTT 24 h) is reported as “significantly more potent”. Further, the “fold more potent than Mastoparan-COOH” value with Jurkat T leukemia cells (Mastoparan-NH2 versus Mastoparan-COOH) is recorded as 8–11 fold. Moreover, the DNA laddering entry in the series on Jurkat cells is recorded as “did not cause DNA laddering”.

With `COc1cc([C@@H]2c3cc4c(cc3[C@@H](O[C@@H]3O[C@@H]5CO[C@@H](C)O[C@H]5[C@H](O)[C@H]3O)[C@H]3COC(=O)[C@H]23)OCO4)cc(OC)c1O` [etoposide, reference compound], in the series with Jurkat T leukemia cells (Jurkat, MTT 24 h), the “effect of pan-caspase inhibitor BOC-D-FMK on induced cell death” value is recorded as “significantly reduced”.

On to `Nc1ccn([C@@H]2O[C@H](CO)[C@@H](O)C2(F)F)c(=O)n1` [gemcitabine, reference compound], for which the “tumour growth (tumour volume and mass) in comparison to saline-treated mice” value in series [10] is reported as “not statistically significant”.

For “INLKALAALAKKIL-COOH (INLKALAALAKKIL-OH) [Mastoparan-COOH, reference compound]”, in series [8], the “calcein leakage (membrane disruption) from LUVs” value was “caused membrane disruption” and the “calcein leakage from LUVs as lipid composition became less negatively charged” value is reported as “significantly reduced”.
